Experimental data reported in the EternaBench riboswitch data.

System: MS2 coat protein
Assay: apparent Kd, MS2 coat protein; higher = weaker binding; RNA-MaP array
How it was run: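 For each design, the apparent Kd is the median of binding-curve fits across its clusters. Designs measured on fewer than 10 clusters were dropped. The RNAs were transcribed from sequenced DNA templates on an Illumina sequencing chip and incubated at room temperature, with or without input ligand, with fluorescently labeled MS2 coat protein at 1.5 nM to 3 μM.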

[1] = designed as: OFF switch for flavin mononucleotide, no ligand
[2] = ligand present: flavin mononucleotide, designed as: OFF switch for flavin mononucleotide
[3] = designed as: OFF switch for theophylline, no ligand
[4] = ligand present: theophylline, designed as: OFF switch for theophylline
[5] = designed as: OFF switch for tryptophan, no ligand
[6] = ligand present: tryptophan, designed as: OFF switch for tryptophan
[7] = designed as: ON switch for flavin mononucleotide, no ligand
[8] = ligand present: flavin mononucleotide, designed as: ON switch for flavin mononucleotide
[9] = designed as: ON switch for theophylline, no ligand
[10] = ligand present: theophylline, designed as: ON switch for theophylline

Sequence | apparent Kd [1] [nM] | apparent Kd [2] [nM] | apparent Kd [7] [nM] | apparent Kd [8] [nM] | also measured
UACCUUAGCAACAUGAGGAUCACCCAUGUUUGGUGGCGAAUUAGAAGGGACAGCAUUUAUACAAGUCAGGAUAUAAUUUAGGGA | 16.5 | 11.6 |  |  | 
AACAAGGACAGAGGAUAUAUCAACAUUGAAGUAAUAGAAGGCUGAGAGAAUGAGACUCAUAAACAUGAGGAUCACCCAUGUAAC | 82.2 | 81.4 |  |  | 
CAAAUGAGAGGAUAUACAAUUAGAUUUCAAAGUCACAUCAGACAUGAGGAUCACCCAUGUAGAAGGCUCGGAUA | 23.7 | 193 |  |  | 
CGACACCAGGCAAUCCAUCACCCGGCUGAUACCAGCUCUUUUGGAAGCCCUUGGCAGCAGAGAACAUGAGGAUCACCCAUGUCAG |  |  |  |  | apparent Kd [3]: 14.6 nM; apparent Kd [4]: 21.2 nM
UCAGUGGGUUCGGCCGCCACUUGAGUGAUGGUGCCUCAAUAAGUCUACAUGAGGAUCACCCAUGUAAGGACCGGGAAUUUUAUGG |  |  |  |  | apparent Kd [5]: 35.3 nM; apparent Kd [6]: 32.5 nM
AUAGGGCGACAGAAGGGCAGUGCACGCAUUGCUGCAGGAUAUGUGGUCCACAUGAGGAUCACCCAUGUAGUAAUAUCUUGUAGU |  |  | 104 | 71.2 | 
GUGAAACAUGAGGAUCACCCAUGUUAGGAUAUAGGUAACCUAGUACAUGAUCUGCUGGCUAGAAGGAACUGGAU | 14.2 | 11.5 |  |  | 
GUUUCGUCAGGAUAUGCUUAAGAAGUCUUCUCACCGGACUUGCAGAAGGGACAUGAGGAUCACCCAUGUGGUAA | 36.5 | 167 |  |  | 
AAUGGAAGGGAGAAGGCACGCUCUGUCGAACCGUGAGGAUAUCCAUCGGGUAAUAUACAUGAGGAUCACCCAUGUGGCGUCCAG |  |  | 25.8 | 14.6 | 
CUCGAGUUUACAGGAUAUUAGGAAAUCGGAUAUUAAGAAGGGUAAAUGUACAUGAGGAUCACCCAUGUUCUCUGCUGCGUCAUA | 15.4 | 14.5 |  |  | 
AUAGAUAAGCAGAAGGGCUUGAGAUCCGUAACUAUUGACAUGAGGAUCACCCAUGUUCGUCCCUAGCAGGAUAUGCAAAGAAGC |  |  | 61.2 | 22.5 | 
UAACCGUGAGGAUAUACAUGAGGAUCACCCAUGUGGUUUUGCUGCGCACAUACUUUAUGUAGAAGGCACAACUG | 50 | 59.9 |  |  | 
AACAUGAGGAUCACCCAUGUUAGAAUAACAACGGAAAUAACAGAGGAUAUCGUUAAUUAAUAGCGCGAGAAGGCAGAAUUCAAA |  |  | 6.86 | 5.95 | 
CACAAACCAGAGAAGGCCCUAAGAGUAUAGAGAAUACGAAACAUGAGGAUCACCCAUGUCAUAUGGGAGGAUAUCAACAAGAUU |  |  | 135 | 11.3 | 
CGUAAUGCACUAGGAUAUGUUGUAUAUACAACGACAGAAGGAGUUCCACAUGAGGAUCACCCAUGUCCAAACCAAUACUCAUCG |  |  | 78.2 | 64 | 
AGCACAAAGUAGAAGGGUAGCACCGAUUUUCAUACAGGAUAUACGAAGGCAGGGUCAACAUGAGGAUCACCCAUGUUACCGCUU |  |  | 5.59 | 5.39 | 
GAACAUCGAGGAUAUACAUGAGGAUCACCCAUGUAUUAGAGGGUGCCCUAGCUCAAAAGUAGAAGGCGACAGGU | 9.8 | 12.7 |  |  | 
AUAGAGGAAGGAUAUACAUGAGGAUCACCCAUGUAACGAAGUAGUUGGAUGCCAUGAAGUAGAAGGUCCAGAUG | 14.5 | 13.6 |  |  | 
UCCUUACACAUGAGGAUCACCCAUGUAUCCACAGGUUGAGGGCAGGAUAUACAUAAUUUGACCUUGUAGAAGGGCCUGACAAAA | 213 | 103 |  |  | 
GAAUUAAAUCAAGGAUAUCUGUGGAAGCGGACCUCUUACAUGAGGAUCACCCAUGUUCGCGAGCAAGAGAAGGUGAUUAGCGAA | 414 | 131 |  |  | 
AAAACGGGUUAGAAGGGCAAUUUUGAUGACAGUGCAGGAUAUAACUUGUGUCCGAAUAUGGACAUGAGGAUCACCCAUGUUAGU |  |  | 468 | 185 | 

Sequence | apparent Kd [1] [nM] | apparent Kd [2] [nM] | apparent Kd [7] [nM] | apparent Kd [8] [nM] | also measured
CCGGAGACCGUGUCAGCGGAAGCAAGAACACGAGGACCGGUACGGCCGCCACUCGAAAGAAGACAUGAGGAUCACCCAUGUCCAU |  |  |  |  | apparent Kd [5]: 12 nM; apparent Kd [6]: 13.9 nM
UUUGAAAAGCAGAAGGUUCAUAACAUGAGGAUCACCCAUGUGACAUUAAUGAUCCGGUUUUUACGAAAGGAUAUGCUUCUCCUA | 8.33 | 32.6 |  |  | 
GGCUGACAUGAGGAUCACCCAUGUAGUGAUACCAGUAAGAGAAUAUACCCUUGGCAGCACAGGUAACAACUCGUCUCCAAAGUAA |  |  |  |  | apparent Kd [9]: 42.7 nM; apparent Kd [10]: 78.9 nM
CCAGUUGACUAGAAGGCAAUACGGAUAAAGUAACUGACCACAUGAGGAUCACCCAUGUAUCCCAUUGAGGAUAUAGCAUUAAGU | 44.2 | 25.8 |  |  | 
UCUUGACAUGAGGAUCACCCAUGUCACAUUUCUAGAGGAUAUAUACAUGUUGAUCUCUGUAUAGAAGGCUAAGUCG |  |  | 18.5 | 11.7 | 
AACAAGUAGGAGAAGGUAGAUGAGACUGUGCACUAAGGAUAUCCAUACAUGAGGAUCACCCAUGUCUGGACUAGUAUAUGGACA | 5.74 | 5.69 |  |  | 
AGAAGUCCAGACUACACGUGGAAAAGCGAUACCAGACUCAUAGGUGUCCCUUGGCAGCGCGUAACAUGAGGAUCACCCAUGUGAU |  |  |  |  | apparent Kd [3]: 142 nM; apparent Kd [4]: 139 nM
GCGGUCCACUUGGAUACCAGCAGAUUAAUAAACAUGAGGAUCACCCAUGUAAGCGCCUUGUGCCCUUGGCAGCCAGGGUGGUCAG |  |  |  |  | apparent Kd [9]: 83.8 nM; apparent Kd [10]: 46.3 nM
GAAGAACCCGGAGGAUAUGCAAAGGAACAUGAGGAUCACCCAUGUUUCUUUCGGAAAUCUAGUGAGCAGAAGGCCGAAAGGAAC |  |  | 13.1 | 7.95 | 
ACUAUUCAUUAUGGCACAUGAGGAUCACCCAUGUAGUGCGAACAGGAUAUACAAAAGAAUGUCAAGUAGAAGGGUUCCAGGUUC |  |  | 28 | 19.8 | 
UUGUUUAGGAUAGGAUAUAGGUCUAAAAGUGAGUCGGACAUGAGGAUCACCCAUGUGGGUGCGAUCUAGAAGGAUCCGCCGCGG | 754 | 269 |  |  | 
CUUCCCACGUAGAAGGUGCACCAGUUAACCAAUAACAGGUUGACAUGAGGAUCACCCAUGUUUCGCAAGGAUAUACUGUUCACG |  |  | 48.5 | 34.8 | 
UCGGAUACUGUAGGAUAUCGACCAAAUUUUCCUCGAGAAGGACAUCUAUAUAUAGAGAACAUGAGGAUCACCCAUGUGUUUUUG | 15 | 15.2 |  |  | 
UUGAUAGCAGGAUAUACCAGUCAUGUCUCGCAAUUUACCCGACAUGAGGAUCACCCAUGUAGAAGGGCUGUUUA | 15.3 | 14.5 |  |  | 
UAAAGAUGUGCAGGAUAUUAGAAACGGCGGGAACUUAAAUUCAAACAUGAGGAUCACCCAUGUAAUAAGAAGGGCAAACUAAGA | 15.9 | 20.6 |  |  | 
CGCGCUGAAGGAUAUGCAUUGGACUACAUGAGGAUCACCCAUGUCCCGUCUUGUGGACCCGCAGAAGGUCACUACC | 9.25 | 12 |  |  | 
GAAAUAUAGUCAGGAUAUCAGGACAUGAGGAUCACCCAUGUACUGAAUGGGCUGGUGAAAAGAGAUGAGAAGGGACACACUAGA | 6.23 | 5.78 |  |  | 
UUCACAAGAAUUUACAUGAGGAUCACCCAUGUCCUUGCAAAGGAGGAUAUUGAGUACAAGACCUACAAGAAGGCCAGAGACAAG |  |  | 46.4 | 15.5 | 
AUUUUGGGAGGAUAUACAUGAGGAUCACCCAUGUUUUAGAACGUAAGAGAAUCCGGAGGUAGAAGGCCCUUCUG | 180 | 212 |  |  | 
GGCACACAUGAGGAUCACCCAUGUGGCGAUACCAGUUGAUGGUAAAACCCUUGGCAGCGCCAGUCACAUGCAGAUAGUUACUGAA |  |  |  |  | apparent Kd [9]: 13.9 nM; apparent Kd [10]: 16.5 nM
